Measurements as given in ChEMBL document CHEMBL2380235, “Discovery of N-{4-[(3-hydroxyphenyl)-3-methylpiperazin-1-yl]methyl-2-methylpropyl}-4-phenoxybenzamide analogues as selective kappa opioid receptor antagonists” (J Med Chem, 2013).
Active and inactive are the calls of the source. No cut-off for these calls is given here.

Assays:
[1] = biological target: Mu-type opioid receptor (Homo sapiens) (UniProt P35372); conditions: CHO
[2] = biological target: Delta-type opioid receptor (Homo sapiens) (UniProt P41143); assay: Intrinsic activity at human delta opioid receptor expressed in CHO cells at 10 uM by [35S]GTPgammaS binding assay; assay type: functional, cell-based
[3] = biological target: Kappa-type opioid receptor (Homo sapiens) (UniProt P41145); assay: Antagonist activity at human kappa opioid receptor expressed in CHO cells assessed as inhibition of U69,593-stimulated [35S]GTPgammaS binding; assay type: functional, cell-based
Outline: (§1)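 Agonist concentration-response curves (eight concentrations, duplicate) were run with or without a single test-compound concentration. Ke = [L]/(DR−1), where [L] is the test-compound concentration and DR is the ratio of agonist EC50 with versus without compound. At least two test-compound concentrations were used, chosen to shift agonist EC50 rightward at least four-fold while keeping a clear upper asymptote.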

Homo sapiens [4] = organism: Homo sapiens; assay: Selectivity ratio of Ke for human mu opioid receptor to Ke for human kappa opioid receptor
[5] = biological target: Kappa-type opioid receptor (Homo sapiens) (UniProt P41145); assay: Intrinsic activity at human kappa opioid receptor expressed in CHO cells at 10 uM by [35S]GTPgammaS binding assay; assay type: functional, cell-based
[6] = biological target: Delta-type opioid receptor (Homo sapiens) (UniProt P41143); assay: Antagonist activity at human delta opioid receptor expressed in CHO cells assessed as inhibition of DPDPE-stimulated [35S]GTPgammaS binding; assay type: functional, cell-based
Outline: as §1

Homo sapiens [7] = organism: Homo sapiens; assay: Selectivity ratio of Ke for human delta opioid receptor to Ke for human kappa opioid receptor

Sequence of Kappa-type opioid receptor (Homo sapiens) (P41145 whole entry): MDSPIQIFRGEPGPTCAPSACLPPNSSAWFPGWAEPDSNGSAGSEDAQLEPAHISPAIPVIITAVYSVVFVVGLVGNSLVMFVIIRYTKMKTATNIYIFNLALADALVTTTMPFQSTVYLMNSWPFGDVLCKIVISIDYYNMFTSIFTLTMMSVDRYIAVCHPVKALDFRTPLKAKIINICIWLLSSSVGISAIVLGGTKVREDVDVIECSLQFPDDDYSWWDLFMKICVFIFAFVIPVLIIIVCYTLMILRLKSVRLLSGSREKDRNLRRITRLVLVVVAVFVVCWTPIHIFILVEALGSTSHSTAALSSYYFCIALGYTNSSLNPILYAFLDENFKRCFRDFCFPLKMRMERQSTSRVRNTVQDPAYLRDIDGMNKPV
Sequence of Delta-type opioid receptor (Homo sapiens) (P41143 whole entry): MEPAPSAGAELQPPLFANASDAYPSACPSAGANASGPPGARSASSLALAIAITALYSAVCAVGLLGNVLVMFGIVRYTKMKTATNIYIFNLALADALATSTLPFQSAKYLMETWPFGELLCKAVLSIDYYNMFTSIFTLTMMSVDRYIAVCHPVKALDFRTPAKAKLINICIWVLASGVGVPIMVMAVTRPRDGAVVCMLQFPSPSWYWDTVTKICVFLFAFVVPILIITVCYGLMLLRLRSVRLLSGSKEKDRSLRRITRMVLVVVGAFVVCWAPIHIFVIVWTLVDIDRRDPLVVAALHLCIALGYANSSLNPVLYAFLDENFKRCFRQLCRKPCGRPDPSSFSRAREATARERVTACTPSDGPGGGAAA
Sequence of Mu-type opioid receptor (Homo sapiens) (P35372 whole entry): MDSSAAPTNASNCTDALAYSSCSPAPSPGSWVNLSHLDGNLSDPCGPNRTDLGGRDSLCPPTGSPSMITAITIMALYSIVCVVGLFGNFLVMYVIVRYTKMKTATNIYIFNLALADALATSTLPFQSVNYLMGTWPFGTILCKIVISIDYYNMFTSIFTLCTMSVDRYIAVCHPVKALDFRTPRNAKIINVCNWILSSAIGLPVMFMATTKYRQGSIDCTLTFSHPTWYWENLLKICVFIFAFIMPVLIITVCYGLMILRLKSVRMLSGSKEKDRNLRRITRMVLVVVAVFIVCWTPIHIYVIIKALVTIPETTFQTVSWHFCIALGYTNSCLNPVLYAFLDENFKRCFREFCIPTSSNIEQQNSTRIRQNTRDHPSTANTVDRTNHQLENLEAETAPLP

| Structure (SMILES) | Ke [1] | Activity [2] | Ke [3] | Ratio Ke (Homo sapiens [4]) | Activity [5] | Ke [6] | Ratio Ke (Homo sapiens [7]) |
| --- | --- | --- | --- | --- | --- | --- | --- |
| COc1ccc(Oc2ccc(C(=O)N[C@H](CN3CCN(c4cccc(O)c4)[C@@H](C)C3)C(C)C)cc2)cc1 | 17 nM | inactive | 0.6 nM | 28 | inactive | 1380 nM | 2300 |
| Cc1cc(C)cc(Oc2ccc(C(=O)N[C@H](CN3CCN(c4cccc(O)c4)[C@@H](C)C3)C(C)C)cc2)c1 | 25 nM | inactive | 0.98 nM | 26 | inactive | 78 nM | 80 |
| CC(C)[C@@H](CN1CCN(c2cccc(O)c2)[C@@H](C)C1)NC(=O)c1ccc(Oc2cccc(O)c2)cc1 | 69 nM | inactive | 1.85 nM | 37 | inactive | 625 nM | 338 |
| COc1cc(C(=O)N[C@H](CN2CCN(c3cccc(O)c3)[C@@H](C)C2)C(C)C)ccc1Oc1cccc(C)c1 | 35.1 nM | inactive | 0.25 nM | 140 | inactive | 93 nM | 372 |
| CC(C)[C@@H](CN1CCN(c2cccc(O)c2)[C@@H](C)C1)NC(=O)c1ccc(Oc2ccc(O)cc2)cc1 | 71 nM | inactive | 8.6 nM | 8 | inactive | 1700 nM | 197 |
| Cc1ccc(O)c(Oc2ccc(C(=O)N[C@H](CN3CCN(c4cccc(O)c4)[C@@H](C)C3)C(C)C)cc2Cl)c1 | 8.2 nM | inactive | 3 nM | 3 | inactive | 15 nM | 5 |
| CC(C)[C@@H](CN1CCN(c2cccc(O)c2)[C@@H](C)C1)NC(=O)c1ccc(Oc2ccccc2O)cc1 | 125 nM | inactive | 1.06 nM | 146 | inactive | 960 nM | 906 |
| COc1cc(C(=O)N[C@H](CN2CCN(c3cccc(O)c3)[C@@H](C)C2)C(C)C)ccc1Oc1ccccc1O | 74 nM | inactive | 16.3 nM | 5 | inactive |  | 7 |
| CC(C)[C@@H](CN1CCN(c2cccc(O)c2)[C@@H](C)C1)NC(=O)c1ccc(Oc2ccccc2F)cc1 | 21.1 nM | inactive | 0.76 nM | 28 | inactive | 96 nM | 126 |
| Cc1ccc(O)c(Oc2ccc(C(=O)N[C@H](CN3CCN(c4cccc(O)c4)[C@@H](C)C3)C(C)C)cc2)c1 |  | inactive |  |  | inactive |  |  |
| COc1ccc(C(=O)N[C@H](CN2CCN(c3cccc(O)c3)[C@@H](C)C2)C(C)C)cc1OC |  | inactive | 81.7 nM | 4 |  |  |  |
| Cc1ccc(Oc2ccc(C(=O)N[C@H](CN3CCN(c4cccc(O)c4)[C@@H](C)C3)C(C)C)cc2)cc1 | 20 nM | inactive | 0.69 nM | 29 | inactive | 188 nM | 272 |
| Cc1cc(C(=O)N[C@H](CN2CCN(c3cccc(O)c3)[C@@H](C)C2)C(C)C)ccc1Oc1ccccc1 | 15 nM | inactive | 0.63 nM | 24 | inactive | 435 nM | 691 |
| COc1cccc(Oc2ccc(C(=O)N[C@H](CN3CCN(c4cccc(O)c4)[C@@H](C)C3)C(C)C)cc2)c1 | 33 nM | inactive | 0.63 nM | 52 | inactive | 1500 nM | 2380 |
| Cc1cccc(Oc2ccc(C(=O)N[C@H](CN3CCN(c4cccc(O)c4)[C@@H](C)C3)C(C)C)c(C)c2)c1 |  | inactive | 0.65 nM | 28 | inactive |  | 22 |
| COc1ccccc1Oc1ccc(C(=O)N[C@H](CN2CCN(c3cccc(O)c3)[C@@H](C)C2)C(C)C)cc1 | 127 nM | inactive | 5.6 nM | 23 | inactive | 869 nM | 155 |
| CC(C)[C@@H](CN1CCN(c2cccc(O)c2)[C@@H](C)C1)NC(=O)c1ccc(Oc2ccccc2O)c(Cl)c1 |  | inactive | 5 nM | 7 | inactive |  | 42 |
| CC(C)[C@@H](CN1CCN(c2cccc(O)c2)[C@@H](C)C1)NC(=O)c1ccc(Oc2cccc(Cl)c2)cc1 | 18 nM | inactive | 0.42 nM | 43 | inactive | 8.3 nM | 20 |
| CC(C)[C@@H](CN1CCN(c2cccc(O)c2)[C@@H](C)C1)NC(=O)c1ccc(Oc2cccc(F)c2)cc1 | 30 nM | inactive | 1.48 nM | 20 | inactive | 173 nM | 117 |
| COc1cc(Oc2cccc(C)c2)ccc1C(=O)N[C@H](CN1CCN(c2cccc(O)c2)[C@@H](C)C1)C(C)C | 49 nM | inactive | 1.3 nM | 38 | inactive | 63 nM | 48 |
| CC(C)[C@@H](CN1CCN(c2cccc(O)c2)[C@@H](C)C1)NC(=O)c1ccc(Oc2cccc(Br)c2)cc1 | 17 nM | inactive | 0.48 nM | 35 | inactive | 42 nM | 88 |
| Cc1cccc(Oc2ccc(C(=O)N[C@H](CN3CCN(c4cccc(O)c4)[C@@H](C)C3)C(C)C)cc2)c1 | 13 nM | inactive | 0.17 nM | 77 | inactive | 131 nM | 771 |

Continued, values first:

| Ke [1] | Activity [2] | Ke [3] | Ratio Ke (Homo sapiens [4]) | Activity [5] | Ke [6] | Ratio Ke (Homo sapiens [7]) | Structure (SMILES) |
| --- | --- | --- | --- | --- | --- | --- | --- |
| 23.8 nM | inactive | 0.34 nM | 70 | inactive | 93 nM | 272 | Cc1cccc(Oc2ccc(C(=O)N[C@H](CN3CCN(c4cccc(O)c4)[C@@H](C)C3)C(C)C)cc2)c1O |
| 43 nM | inactive | 0.29 nM | 148 | inactive | 1100 nM | 3790 | Cc1cccc(Oc2ccc(C(=O)N[C@H](CN3CCN(c4cccc(O)c4)[C@@H](C)C3)C(C)C)cc2Cl)c1 |
|  | inactive | 6.2 nM | 1.6 | inactive |  | 19 | COc1cc(C(=O)N[C@H](CN2CCN(c3cccc(O)c3)[C@@H](C)C2)C(C)C)ccc1Oc1cc(C)ccc1O |
| 60 nM | inactive | 1.6 nM | 38 | inactive | 1790 nM | 1120 | CC(C)[C@@H](CN1CCN(c2cccc(O)c2)[C@@H](C)C1)NC(=O)c1ccc(Oc2ccccc2)nc1 |
| 21 nM | inactive | 1.2 nM | 18 | inactive | 54 nM | 45 | CC(C)[C@@H](CN1CCN(c2cccc(O)c2)[C@@H](C)C1)NC(=O)c1ccc(Oc2cccc(C(F)(F)F)c2)cc1 |
| 49.4 nM | inactive |  |  | inactive | 1550 nM |  | CC(C)[C@@H](CN1CCN(c2cccc(O)c2)[C@H](C)C1)NC(=O)[C@H]1Cc2ccc(O)cc2CN1 |
| 101 nM | inactive | 2.8 nM | 36 | inactive | 2020 nM | 723 | CC(C)[C@@H](CN1CCN(c2cccc(O)c2)[C@@H](C)C1)NC(=O)c1ccc(Oc2ccccc2)cn1 |
| 74.2 nM | inactive |  |  | inactive | 1310 nM |  | CC(C)[C@@H](CN1CCN(c2cccc(O)c2)[C@@H](C)C1)NC(=O)[C@H]1Cc2ccc(O)cc2CN1 |
|  | inactive | 1.9 nM | 63 | inactive |  | 463 | Cc1cccc(Oc2ccc(C(=O)N[C@H](CN3CCN(c4cccc(O)c4)[C@@H](C)C3)C(C)C)c(O)c2)c1 |
| 13.7 nM | inactive | 0.57 nM | 24 | inactive | 81 nM | 142 | Cc1cccc(Oc2ccc(C(=O)N[C@H](CN3CCN(c4cccc(O)c4)[C@@H](C)C3)C(C)C)cc2O)c1 |
| 14.4 nM | inactive | 0.16 nM | 89 | inactive | 21 nM | 131 | Cc1cccc(Oc2ccc(C(=O)N[C@H](CN3CCN(c4cccc(O)c4)[C@@H](C)C3)C(C)C)cc2C)c1 |
